Test results: ChEMBL document CHEMBL3860038, “Discovery of (R,E)-N-(7-Chloro-1-(1-[4-(dimethylamino)but-2-enoyl]azepan-3-yl)-1H-benzo[d]imidazol-2-yl)-2-methylisonicotinamide (EGF816), a Novel, Potent, and WT Sparing Covalent Inhibitor of Oncogenic (L858R, ex19del) and Resistant (T790M) EGFR Mutants for the Treatment of EGFR Mutant …” (J Med Chem, 2016)
≈ marks a conversion by molar mass, not a printed value.

How the values were obtained:
Cytochrome P450 3A4 = Cytochrome P450 3A4 (Homo sapiens, UniProt P08684); test: Inhibition of CYP3A4 (unknown origin); type: ADME
[1] = Inhibition of EGFR E746 to A750 deletion mutant phosphorylation in human patient derived HCC827 cells incubated for 3 hrs by ELISA method; type: cell-based; conditions: HCC827, 3 h
Outline: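 HCC827 cells plated at 7500/well in 5% FBS/RPMI and left overnight at 37 °C. Then 3 h with a 12-point compound dilution series, no EGF stimulation. Lysed in Triton/protease/phosphatase-inhibitor buffer. Phospho-EGFR (Y1173) read by sandwich ELISA: anti-EGFR capture, anti-phospho-EGFR, anti-rabbit-HRP, chemiluminescence. IC50 from at least duplicates.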

[2] = biological target: Epidermal growth factor receptor (Homo sapiens, UniProt P00533, L858R); test: Inhibition of EGFR L858R mutant phosphorylation in human patient derived H3255 cells incubated for 3 hrs by ELISA method; type: cell-based
[3] = Glutathione reactivity assessed as GSH adduct formation incubated for 1 hr using 10 mM glutathione
Outline: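 Compound incubated 1 h with 10 mM glutathione; GSH adduct formation measured.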

[4] = Time duration during which free plasma concentration stays above in-vitro IC50 level in human NCI-H1975 cells xenografted Foxn1 nude mouse at 50 mg/kg, po qd for 5 days; type: ADME, organism-based; conditions: in vivo, 120 h
Outline: (§1)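 H1975 xenografts in Foxn1 nude mice, oral dosing once daily for 5 days. Plasma sampled after the last dose on day 5, at 30 min, 3 h, 7 h and 24 h. Free drug exposure was compared with in vitro cellular IC50 across the dosing interval.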

[5] = Oral bioavailability in balb/c mouse at 20 mg/kg by liquid chromatography-tandem mass spectrometry; type: ADME, organism-based; conditions: in vivo
Outline: (§2)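 Rodent PK in male balb/c mice and male Wistar rats; plasma drug levels by LC-MS/MS. Mouse oral dosing at 20 mg/kg, with compounds given as a 0.5% methylcellulose/0.5% Tween 80 suspension or as solutions (PEG300/D5W, or ethanol/PEG300 with Solutol or D5W), depending on compound.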

[6] = Clearance in balb/c mouse at 5 mg/kg, iv by liquid chromatography-tandem mass spectrometry; type: ADME, organism-based; conditions: in vivo; outline: as §2
Mus musculus [7] = test: Toxicity in human NCI-H1975 cells xenografted Foxn1 nude mouse assessed as change in body weight at 50 mg/kg, po qd for 5 days (reference value: […]); type: organism-based; conditions: in vivo, 120 h
Mus musculus [8] = test: Toxicity in human NCI-H1975 cells xenografted Foxn1 nude mouse assessed as change in body weight at 20 mg/kg, po qd for 5 days (reference value: […]); type: organism-based; conditions: in vivo, 120 h
[9] = Intrinsic clearance in mouse liver microsomes; type: ADME; conditions: read-out: CLH
[10] = Antitumor activity against human NCI-H1975 cells xenografted in Foxn1 nude mouse assessed as reduction in tumor volume at 20 mg/kg, po qd for 5 days relative to untreated control; type: functional
Outline: (§3)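 Female Foxn1 nude mice, H1975 cells inoculated subcutaneously. Randomized into groups once tumors reached 150−200 mm³, then dosed by oral gavage once daily for 5 days in 0.5% MC/0.5% Tween80 suspension (10 μL/g). Tumor volumes by caliper, (length × width × width)/2. %T/C = 100 × ΔT/ΔC, or % regression = 100 × ΔT/T_initial when ΔT < 0. Body weight recorded daily.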

[11] = Aqueous solubility of the compound at pH 6.8; type: physicochemical
[12] = AUC in balb/c mouse at 20 mg/kg, po by liquid chromatography-tandem mass spectrometry; type: ADME, organism-based; conditions: in vivo; outline: as §2
[13] = Time duration during which free plasma concentration stays above in-vitro IC50 level in human NCI-H1975 cells xenografted Foxn1 nude mouse at 20 mg/kg, po qd for 5 days; type: ADME, organism-based; conditions: in vivo, 120 h; outline: as §1
[14] = Antitumor activity against human NCI-H1975 cells xenografted in Foxn1 nude mouse assessed as reduction in tumor volume at 50 mg/kg, po qd for 5 days relative to untreated control; type: functional; outline: as §3
[15] = biological target: Epidermal growth factor receptor (Homo sapiens, UniProt P00533); test: Inhibition of wild type EGFR phosphorylation in human HaCaT cells incubated for 3 hrs by ELISA method; type: cell-based
Cytochrome P450 2C9 = Cytochrome P450 2C9 (Homo sapiens, UniProt P11712); test: Inhibition of CYP2C9 (unknown origin); type: ADME
[16] = biological target: Epidermal growth factor receptor (Homo sapiens, UniProt P00533, L858R/T790M); test: Inhibition of EGFR L858R/T790M mutant phosphorylation in human patient derived H1975 cells incubated for 3 hrs by ELISA method; type: cell-based
NCI-H1975 = test: Antitumor activity against human NCI-H1975 cells xenografted in Foxn1 nude mouse assessed as reduction in tumor volume dosed orally once daily for 5 days relative to untreated control; type: functional, organism-based; outline: as §3
[17] = Intrinsic clearance in human liver microsomes; type: ADME; conditions: read-out: CLH
Cytochrome P450 2D6 = Cytochrome P450 2D6 (Homo sapiens, UniProt P10635); test: Inhibition of CYP2D6 (unknown origin); type: ADME
[18] = Mean residence time in dog at 1 mg/kg, iv by liquid chromatography-tandem mass spectrometry; type: ADME, organism-based, Canis lupus familiaris; conditions: in vivo
[19] = AUC in dog at 10 mg/kg, po by liquid chromatography-tandem mass spectrometry; type: ADME, organism-based, Canis lupus familiaris; conditions: in vivo
[20] = Volume of distribution at steady state in dog at 1 mg/kg, iv by liquid chromatography-tandem mass spectrometry; type: ADME, organism-based, Canis lupus familiaris; conditions: in vivo, read-out: Vdss
[21] = Oral bioavailability in dog at 10 mg/kg by liquid chromatography-tandem mass spectrometry; type: ADME, organism-based, Canis lupus familiaris; conditions: in vivo
[22] = Clearance in dog at 1 mg/kg, iv by liquid chromatography-tandem mass spectrometry; type: ADME, organism-based, Canis lupus familiaris; conditions: in vivo
[23] = Tmax in dog at 10 mg/kg, po by liquid chromatography-tandem mass spectrometry; type: ADME, organism-based, Canis lupus familiaris; conditions: in vivo
[24] = Cmax in dog at 10 mg/kg, po by liquid chromatography-tandem mass spectrometry; type: ADME, organism-based, Canis lupus familiaris; design: dose 10 mg/kg, route oral; conditions: in vivo
[25] = AUC in dog at 1 mg/kg, iv by liquid chromatography-tandem mass spectrometry; type: ADME, organism-based, Canis lupus familiaris; conditions: in vivo

Cytochrome P450 2D6, sequence (P10635 whole entry): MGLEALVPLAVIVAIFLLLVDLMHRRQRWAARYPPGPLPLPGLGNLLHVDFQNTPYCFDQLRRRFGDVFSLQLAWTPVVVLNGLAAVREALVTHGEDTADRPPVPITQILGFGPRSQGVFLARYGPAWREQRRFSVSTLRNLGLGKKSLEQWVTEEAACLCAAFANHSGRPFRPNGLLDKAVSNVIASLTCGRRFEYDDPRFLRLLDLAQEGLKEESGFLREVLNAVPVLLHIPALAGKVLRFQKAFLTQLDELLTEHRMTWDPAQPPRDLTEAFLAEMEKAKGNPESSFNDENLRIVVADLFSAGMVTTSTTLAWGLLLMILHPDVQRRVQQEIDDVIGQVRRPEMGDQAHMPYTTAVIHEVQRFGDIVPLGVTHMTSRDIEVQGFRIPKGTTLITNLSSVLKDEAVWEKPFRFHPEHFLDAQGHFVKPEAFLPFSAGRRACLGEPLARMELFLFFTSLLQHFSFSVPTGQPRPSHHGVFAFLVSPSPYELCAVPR
Epidermal growth factor receptor (Homo sapiens, UniProt P00533, L858R/T790M), sequence (P00533 25-1210 T790M/L858R limits assumed): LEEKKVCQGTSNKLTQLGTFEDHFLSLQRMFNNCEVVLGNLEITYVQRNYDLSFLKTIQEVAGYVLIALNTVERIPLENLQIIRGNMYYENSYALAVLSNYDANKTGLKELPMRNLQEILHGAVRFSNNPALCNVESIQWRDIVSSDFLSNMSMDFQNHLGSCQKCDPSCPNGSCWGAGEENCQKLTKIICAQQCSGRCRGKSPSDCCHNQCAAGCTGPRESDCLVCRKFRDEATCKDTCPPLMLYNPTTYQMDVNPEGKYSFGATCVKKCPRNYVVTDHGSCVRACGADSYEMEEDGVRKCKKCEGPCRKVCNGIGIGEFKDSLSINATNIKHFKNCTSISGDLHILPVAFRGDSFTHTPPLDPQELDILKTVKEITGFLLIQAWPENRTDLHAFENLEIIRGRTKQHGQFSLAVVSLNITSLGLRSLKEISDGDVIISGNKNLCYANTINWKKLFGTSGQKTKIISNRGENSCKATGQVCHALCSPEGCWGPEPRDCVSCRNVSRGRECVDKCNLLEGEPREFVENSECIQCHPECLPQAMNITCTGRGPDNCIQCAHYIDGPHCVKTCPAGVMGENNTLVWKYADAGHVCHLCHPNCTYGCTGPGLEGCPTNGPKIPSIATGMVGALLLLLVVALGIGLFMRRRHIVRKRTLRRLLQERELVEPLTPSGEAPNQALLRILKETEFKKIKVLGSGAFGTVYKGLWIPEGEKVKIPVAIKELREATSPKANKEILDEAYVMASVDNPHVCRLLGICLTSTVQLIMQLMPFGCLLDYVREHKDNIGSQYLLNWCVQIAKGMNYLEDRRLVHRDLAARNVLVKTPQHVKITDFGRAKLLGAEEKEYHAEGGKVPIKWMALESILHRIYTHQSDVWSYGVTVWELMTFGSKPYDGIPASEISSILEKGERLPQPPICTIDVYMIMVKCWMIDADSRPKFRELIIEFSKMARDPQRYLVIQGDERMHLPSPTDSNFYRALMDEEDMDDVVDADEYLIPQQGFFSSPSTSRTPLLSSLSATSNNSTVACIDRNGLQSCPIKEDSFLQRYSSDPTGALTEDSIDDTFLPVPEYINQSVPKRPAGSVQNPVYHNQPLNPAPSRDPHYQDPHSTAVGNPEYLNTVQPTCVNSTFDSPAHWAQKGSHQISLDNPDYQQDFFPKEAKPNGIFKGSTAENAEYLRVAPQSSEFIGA
Epidermal growth factor receptor (Homo sapiens, UniProt P00533), sequence (P00533 whole entry): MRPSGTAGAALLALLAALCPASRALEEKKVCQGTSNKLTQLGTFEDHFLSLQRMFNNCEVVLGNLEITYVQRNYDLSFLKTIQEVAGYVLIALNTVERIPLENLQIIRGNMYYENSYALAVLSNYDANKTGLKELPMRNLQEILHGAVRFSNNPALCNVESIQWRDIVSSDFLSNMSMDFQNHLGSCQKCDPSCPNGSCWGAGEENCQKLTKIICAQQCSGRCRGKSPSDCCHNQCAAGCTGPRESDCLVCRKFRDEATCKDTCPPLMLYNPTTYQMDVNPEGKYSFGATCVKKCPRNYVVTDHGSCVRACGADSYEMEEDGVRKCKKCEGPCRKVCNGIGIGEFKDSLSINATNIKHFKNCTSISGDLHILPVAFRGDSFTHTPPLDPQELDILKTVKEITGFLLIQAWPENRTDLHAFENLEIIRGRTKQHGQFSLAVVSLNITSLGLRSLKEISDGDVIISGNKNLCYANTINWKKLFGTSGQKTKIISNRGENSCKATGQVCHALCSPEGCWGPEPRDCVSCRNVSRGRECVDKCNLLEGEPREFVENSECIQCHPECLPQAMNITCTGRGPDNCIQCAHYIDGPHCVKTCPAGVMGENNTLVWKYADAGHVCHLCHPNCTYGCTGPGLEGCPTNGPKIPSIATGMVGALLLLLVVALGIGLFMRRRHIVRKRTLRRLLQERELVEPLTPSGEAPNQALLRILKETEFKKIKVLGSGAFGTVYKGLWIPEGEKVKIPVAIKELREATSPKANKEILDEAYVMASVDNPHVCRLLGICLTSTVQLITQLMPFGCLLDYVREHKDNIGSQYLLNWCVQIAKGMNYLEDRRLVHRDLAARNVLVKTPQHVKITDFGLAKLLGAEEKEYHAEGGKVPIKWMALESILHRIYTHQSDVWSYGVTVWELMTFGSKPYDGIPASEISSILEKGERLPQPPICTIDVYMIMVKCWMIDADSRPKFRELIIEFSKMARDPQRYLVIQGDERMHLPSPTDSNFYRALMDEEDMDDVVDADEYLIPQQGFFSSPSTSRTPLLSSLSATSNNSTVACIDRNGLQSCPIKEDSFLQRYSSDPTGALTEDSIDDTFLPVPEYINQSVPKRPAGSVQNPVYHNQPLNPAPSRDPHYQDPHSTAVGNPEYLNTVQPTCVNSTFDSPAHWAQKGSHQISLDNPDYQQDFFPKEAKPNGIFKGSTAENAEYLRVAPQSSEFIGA
Cytochrome P450 2C9, sequence (P11712 whole entry): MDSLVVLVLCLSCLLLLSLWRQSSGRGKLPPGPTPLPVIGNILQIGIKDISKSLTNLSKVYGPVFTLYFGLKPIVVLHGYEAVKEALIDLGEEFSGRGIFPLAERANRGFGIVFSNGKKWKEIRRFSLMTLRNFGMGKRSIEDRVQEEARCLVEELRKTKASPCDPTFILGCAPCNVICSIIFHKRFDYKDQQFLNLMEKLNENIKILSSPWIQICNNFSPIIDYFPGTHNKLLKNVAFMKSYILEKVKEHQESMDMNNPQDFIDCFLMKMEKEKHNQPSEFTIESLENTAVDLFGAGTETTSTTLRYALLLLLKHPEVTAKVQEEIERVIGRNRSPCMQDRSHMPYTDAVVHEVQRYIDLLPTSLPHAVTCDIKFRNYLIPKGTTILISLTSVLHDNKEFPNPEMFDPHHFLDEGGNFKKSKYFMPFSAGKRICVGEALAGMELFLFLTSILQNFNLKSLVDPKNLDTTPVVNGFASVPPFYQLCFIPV
Cytochrome P450 3A4, sequence (P08684 whole entry): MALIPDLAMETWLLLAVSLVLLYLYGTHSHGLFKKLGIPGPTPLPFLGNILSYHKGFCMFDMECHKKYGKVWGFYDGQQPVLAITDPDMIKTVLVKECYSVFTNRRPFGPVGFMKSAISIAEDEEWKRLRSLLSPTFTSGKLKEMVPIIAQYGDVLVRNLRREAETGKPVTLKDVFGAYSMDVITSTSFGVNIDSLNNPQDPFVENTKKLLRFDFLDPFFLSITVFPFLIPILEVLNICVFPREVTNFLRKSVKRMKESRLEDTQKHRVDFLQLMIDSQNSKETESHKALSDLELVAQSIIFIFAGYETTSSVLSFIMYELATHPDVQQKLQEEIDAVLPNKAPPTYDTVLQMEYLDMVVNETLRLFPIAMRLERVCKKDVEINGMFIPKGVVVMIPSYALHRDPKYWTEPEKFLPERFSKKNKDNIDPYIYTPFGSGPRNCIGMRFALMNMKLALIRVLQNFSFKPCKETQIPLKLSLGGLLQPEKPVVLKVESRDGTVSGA
Epidermal growth factor receptor (Homo sapiens, UniProt P00533, L858R), sequence (P00533 25-1210 L858R limits assumed): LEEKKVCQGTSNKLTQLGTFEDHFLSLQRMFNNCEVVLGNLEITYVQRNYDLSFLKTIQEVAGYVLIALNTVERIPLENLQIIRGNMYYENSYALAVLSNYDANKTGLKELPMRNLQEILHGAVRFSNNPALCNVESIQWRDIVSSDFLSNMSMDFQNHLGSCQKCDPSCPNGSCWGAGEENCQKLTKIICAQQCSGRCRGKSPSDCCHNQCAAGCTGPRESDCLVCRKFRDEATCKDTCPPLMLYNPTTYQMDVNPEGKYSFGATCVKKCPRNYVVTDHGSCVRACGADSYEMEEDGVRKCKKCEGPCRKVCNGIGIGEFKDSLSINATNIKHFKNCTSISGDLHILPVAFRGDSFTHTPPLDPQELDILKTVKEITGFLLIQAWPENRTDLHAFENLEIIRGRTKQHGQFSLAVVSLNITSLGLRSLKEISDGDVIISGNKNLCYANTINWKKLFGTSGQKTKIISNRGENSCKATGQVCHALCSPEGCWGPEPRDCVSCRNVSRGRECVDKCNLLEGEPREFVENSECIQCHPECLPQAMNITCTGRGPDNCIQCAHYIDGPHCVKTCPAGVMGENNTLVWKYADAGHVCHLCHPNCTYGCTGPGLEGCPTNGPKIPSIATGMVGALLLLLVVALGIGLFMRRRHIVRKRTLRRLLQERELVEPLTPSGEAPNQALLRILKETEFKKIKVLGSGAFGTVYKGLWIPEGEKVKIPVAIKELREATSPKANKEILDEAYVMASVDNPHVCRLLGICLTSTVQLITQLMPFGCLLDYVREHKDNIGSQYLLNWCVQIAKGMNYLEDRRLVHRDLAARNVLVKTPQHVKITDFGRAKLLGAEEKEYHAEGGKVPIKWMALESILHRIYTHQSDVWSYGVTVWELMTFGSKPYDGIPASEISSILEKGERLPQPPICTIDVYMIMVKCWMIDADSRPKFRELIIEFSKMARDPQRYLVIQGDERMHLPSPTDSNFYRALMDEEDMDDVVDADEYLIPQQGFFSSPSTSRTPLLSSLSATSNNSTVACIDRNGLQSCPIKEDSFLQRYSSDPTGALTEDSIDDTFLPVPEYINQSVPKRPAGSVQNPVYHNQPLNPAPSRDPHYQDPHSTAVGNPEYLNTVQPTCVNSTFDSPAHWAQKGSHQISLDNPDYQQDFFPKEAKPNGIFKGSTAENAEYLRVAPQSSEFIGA

SMILES: Cc1cccc2nc(NC(=O)c3ccnc(C(F)(F)F)c3)n([C@@H]3CCCCN(C(=O)/C=C/CN(C)C)C3)c12
- IC50 (Cytochrome P450 3A4): > 25000 nM
- IC50 [1]: 1.48 nM
- IC50 [2]: 2.65 nM
- Drug metabolism [3]: < 5%
- Time [4]: <= 14 hr
- bioavailability [5]: 27%
- clearance [6]: 62.5 mL/min/kg
- Activity (Mus musculus [7]): -3.5%
- Activity (Mus musculus [8]): -0.3%
- microsomal CLint [9]: 96 µL/min/mg
- T/C [10]: -31%
- solubility [11]: 12.7 µM (≈ 6.71 µg/mL)
- AUC [12]: 2.84 µM·h
- Time [13]: <= 14 hr
- T/C [14]: -64%
- IC50 [15]: 72 nM
- IC50 (Cytochrome P450 2C9): > 25000 nM
- IC50 [16]: 1.51 nM
- Activity (NCI-H1975): Dose-dependent effect
- microsomal CLint [17]: 71 µL/min/mg
- IC50 (Cytochrome P450 2D6): 6100 nM

SMILES: Cc1cc(C(=O)Nc2nc3cccc(Cl)c3n2[C@@H]2CCCCN(C(=O)/C=C/CN(C)C)C2)ccn1.Cl
- MRT [18]: 13.8 h
- AUC [19]: 5.23 µM·h
- Vd [20]: 35.2 L/kg
- bioavailability [21]: 67%
- clearance [22]: 43.7 mL/min/kg
- Tmax [23]: 2.3 h
- Cmax [24]: 435 nM
- AUC [25]: 0.783 µM·h
